Screens: PubChem BioAssay, several laboratories
This is a sample that favours compounds with a hit; in the whole collection about 4.2% have one here.
CTSL1 counter: Fasciola hepatica cathepsin L1 inhibitors, primary screen, counter-screen for PFM18AAP inhibitor project, biochemical, QFRET, fluorogenic peptide substrate | recombinant F. hepatica cathepsin L1, Z-Leu-Arg-MCA fluorescence | inhibition, % at 5.96 µM | 300,000 compounds, 0.49% hits | AID 1906, 2009;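 active = inhibition above the mean of all tested compounds plus 3 SD, set per screening campaign, cut at about 17% in these data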;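 also: 0% = plate median of test compound wells and 100% = 1 µM Z-Phe-Ala-diazomethylketone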
AHR act: AHR activators, primary screen, cell-based, luminescence, luciferase reporter, human. Aryl hydrocarbon receptor (Homo sapiens), P35869. AHR-responsive luciferase reporter cells. activation, % at 5 µM. 320,000 compounds, 2.5% hits; in the data active = activation above about 47%;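 also: 0% = vehicle wells and 100% = reference agonist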
GAA850 FXN act: FXN promoter activators, primary screen, cell-based, luciferase luminescence, HEK293 lucGAA850; activation, % at 6 µM; AID 540364, 2011; 360,000 compounds, 0.56% hits; HEK293 lucGAA850 FXN promoter luciferase reporter, 24 h; percent of 10 µM SAHA response;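 active = activation above the average of all compounds screened plus 3 SD, cutoff fixed separately per campaign, cut at about 7.5% in these data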;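 also: 0% = DMSO wells and 100% = 10 µM SAHA wells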
M18AAP inhibitor: PfM18AAP inhibitors, malaria aminopeptidase, primary screen, biochemical, QFRET, recombinant enzyme. inhibition, % at 7.35 µM. 290,000 compounds, 1.2% hits. M18 aspartyl aminopeptidase (Plasmodium falciparum 3D7). H-Glu-NHMec fluorogenic cleavage;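 active = inhibition above the campaign mean inhibition over all tested compounds plus 3 SD, cut at about 28% in these data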;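 also: 0% = plate median of test compound wells and 100% = 2 mM ZnCl2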
HDAC3 inh: HDAC3 deacetylase inhibitors, primary screen, biochemical, fluorescence, cell-free homogeneous | 320,000 compounds, 0.15% hits | recombinant HDAC3, fluorogenic peptide/trypsin coupled | inhibition, % at 8.3 µM | Histone deacetylase 3 (Homo sapiens), O15379; in the data active = inhibition above about 26%, passing the limit was not always enough
Target sequence (O15379 whole entry, looked up): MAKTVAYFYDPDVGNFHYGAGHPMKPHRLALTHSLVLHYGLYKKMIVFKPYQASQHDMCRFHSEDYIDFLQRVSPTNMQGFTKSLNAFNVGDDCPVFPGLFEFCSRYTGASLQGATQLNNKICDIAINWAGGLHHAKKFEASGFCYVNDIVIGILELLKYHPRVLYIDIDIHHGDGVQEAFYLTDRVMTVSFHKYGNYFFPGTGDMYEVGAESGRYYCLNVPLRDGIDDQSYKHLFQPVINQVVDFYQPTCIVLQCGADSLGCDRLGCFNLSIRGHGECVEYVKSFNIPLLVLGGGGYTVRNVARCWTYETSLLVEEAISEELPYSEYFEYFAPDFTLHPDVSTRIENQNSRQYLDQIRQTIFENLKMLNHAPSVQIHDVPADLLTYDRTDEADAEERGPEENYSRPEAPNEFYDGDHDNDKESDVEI
SENP1 inh: human SENP1 catalytic domain inhibitors, primary screen, biochemical, FRET, uHTS. Sentrin-specific protease 1 (Homo sapiens), Q9P0U3. recombinant SENP1 catalytic domain, CyPet-SUMO1-YPet FRET cleavage. inhibition, % at 10 µM. 360,000 compounds, 0.21% hits;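 active = inhibition at least 30% at 10 µM, raw YFP signal under a set limit, fluorescence ratio 0.5 to 1.5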;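 also: 0% = enzyme with DMSO and 100% = no enzyme wells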
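Test system: recombinant human SENP1 catalytic domain, His6-tagged / Medium: pH 8 Tris buffer with EDTA, NaCl, BME, BSA, NP40, catalase / Also added: SUMO1 FRET substrate flanked by Cypet and Ypet, 25 nM / Times: 50 min reaction at room temperature / Signal: FRET, CFP and YFP emission / Control set: no-enzyme low control and enzyme-plus-DMSO high control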
* hit, by the source's call.

Cc1ccc(CN2CC(N3CCN(CC4CC4)CC3)CS2(=O)=O)cc1 (stereo unspecified) was read as SENP1 inh -2.5.
`Cc1cc(C)nc(-n2nc(C)c(C3(O)C(=O)Nc4ccccc43)c2N)n1` (stereo unspecified) gave CTSL1 counter 6.1, AHR act 56.2*, GAA850 FXN act -0.3, M18AAP inhibitor -1.0, HDAC3 inh 0.6 and SENP1 inh 2.6.
`CC1(C)CC2CC(C)(CN2C(=O)COC(=O)CNC(=O)c2ccc(Cl)c(Cl)c2)C1` (stereo unspecified) gave CTSL1 counter 26.9*, AHR act 0.8, GAA850 FXN act 1.5, M18AAP inhibitor -1.5, HDAC3 inh 0.8 and SENP1 inh 0.8.
Screening C=CCOc1c(Br)cc(CNc2ccc(NC(=O)C(C)C)c(OC)c2)cc1OCC returned CTSL1 counter 2.7, AHR act 67.4*, GAA850 FXN act -2.8, M18AAP inhibitor 3.8, HDAC3 inh -1.2 and SENP1 inh -29.1.
For CCCN(CCC)CCNC(=O)c1cc2c(-c3ccc(Cl)cc3)nn(C)c2s1 the results were CTSL1 counter 2.0, AHR act 39.3, GAA850 FXN act 3.6, M18AAP inhibitor -4.5, HDAC3 inh -64.0 and SENP1 inh 1.5.
Screening Cc1cccc(OCC(=O)NC(C)C(=O)N/N=C/c2c(OCc3ccccc3)ccc3ccccc23)c1 (stereo unspecified) returned CTSL1 counter 7.0, AHR act 87.6*, GAA850 FXN act 0.8, M18AAP inhibitor 5.8, HDAC3 inh -1.2 and SENP1 inh 2.3.
`COc1ccc(/C(N)=N/OC(=O)c2cccc([N+](=O)[O-])c2C)cc1` gave CTSL1 counter 0.5, AHR act 54.5*, GAA850 FXN act 0.4, M18AAP inhibitor 1.0, HDAC3 inh 1.5 and SENP1 inh 0.4.
Screening C/C(=N\Nc1ccc(F)cc1F)c1ccc(F)cc1 returned CTSL1 counter -2.6, AHR act 59.7*, M18AAP inhibitor 3.2 and HDAC3 inh -1.7.
Screening O=S(=O)(NC1CC1)c1ccc(Br)cc1N1CCC[C@H]1CO returned GAA850 FXN act -0.5 and SENP1 inh 1.3.
Nc1nc(SCC(=O)Nc2ccc([N+](=O)[O-])cc2)[nH]c(=O)c1NC(=O)c1ccc(Br)o1 was read as CTSL1 counter 2.0, AHR act 1.3, GAA850 FXN act -1.2, M18AAP inhibitor -1.7, HDAC3 inh 0.9 and SENP1 inh 1.8.
`CCCCNC(=O)c1sc(=S)n2c1[nH]c(=O)c1ccc(C(=O)NCCc3ccc(OC)c(OC)c3)cc12` gave CTSL1 counter 1.2, AHR act 2.0, GAA850 FXN act 0.7, M18AAP inhibitor 6.7, HDAC3 inh -0.2 and SENP1 inh 44.6*.
Screening COC1=C/C(=C/c2c(N)n3c(nc2=O)sc2cc(S(C)(=O)=O)ccc23)C=CC1=O returned CTSL1 counter 3.6, AHR act -0.4, GAA850 FXN act 3.1, M18AAP inhibitor 7.1, HDAC3 inh 1.7 and SENP1 inh -35.7.
Screening O=C(NCc1ccccc1)NC(=O)c1ccc(Cl)cc1 returned CTSL1 counter 2.4, AHR act 3.7, GAA850 FXN act -0.8, M18AAP inhibitor 4.1, HDAC3 inh -6.0 and SENP1 inh 1.6.
`COc1ccc(CNC(=O)Cn2ncn3cccc3c2=O)cc1` gave CTSL1 counter -1.6, AHR act 71.2*, M18AAP inhibitor 2.1 and HDAC3 inh 1.7.
Screening CSc1ccc(CN2CCC(C)(Oc3cccc(Cl)c3)C2)cc1 (stereo unspecified) returned GAA850 FXN act 2.3 and SENP1 inh -1.5.
COc1ccc(OC)c(Nc2nc(NCCC(C)C)nc(N)c2[N+](=O)[O-])c1 was read as CTSL1 counter 1.7, AHR act 20.3, GAA850 FXN act 1.6, M18AAP inhibitor -10.5, HDAC3 inh -0.2 and SENP1 inh 2.7.
For O=C(Nc1c(O)c2ccccc2[nH]c1=O)c1ccco1 the results were CTSL1 counter 0.9, AHR act 78.2*, GAA850 FXN act -2.3, M18AAP inhibitor -5.0, HDAC3 inh 0.6 and SENP1 inh -0.5.
